Key:
[1] = Partition coefficient (logP); assay type: physicochemical; details: octanol/water
Method in brief: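 Lipophilicity (log P) estimated by HPLC analysis.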

[2] = molecular target: Glutamate NMDA receptor; experiment: In vitro binding to N-methyl-D-aspartate glutamate receptor using [3H]MK-801 (1 nM) and rat brain membrane suspensions
Method in brief: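 Test compounds displaced the radioligand, and IC₅₀ values were read from displacement curves. Ki was calculated from IC₅₀ by the Cheng–Prusoff method. Values are means of at least three experiments, with standard deviation.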

Row | SMILES | logP [1] | Ki [2] [nM]
1 | CN(C(=N)Nc1cccc2ccccc12)c1cccc(I)c1 | 2.94 | 4.65
2 | CSc1ccc(Cl)c(NC(=N)N(C)c2cccc(I)c2)c1 | 2.91 | 3.48
3 | CSc1ccc(Cl)c(NC(=N)N(C)c2cccc(F)c2)c1 | 2.34 | 
4 | CN(C(=N)Nc1cccc2ccccc12)c1cccc(F)c1 | 2.31 | 839
5 | CSc1ccc(Cl)c(NC(=N)N(C)c2cc(C)cc(C)c2)c1 | 3.12 | 14
6 | CSc1cccc(N(C)C(=N)Nc2cc(SC)ccc2Cl)c1 [CNS-5161] | 2.68 | 1.87

Results, then the compound that gave them:

Row | logP [1] | Ki [2] [nM] | SMILES
7 | 2.94 | 21.9 | Cc1cc(C)cc(N(C)C(=N)Nc2cccc3ccccc23)c1
8 | 2.26 | 43.5 | COc1cccc(N(C)C(=N)Nc2cccc3ccccc23)c1
9 | 2.34 | 5.2 | COc1cccc(N(C)C(=N)Nc2cc(SC)ccc2Cl)c1
10 | 3 | 6.28 | CCc1cccc(N(C)C(=N)Nc2cc(SC)ccc2Cl)c1
